From ChEMBL document CHEMBL4138058, “Design and synthesis of novel selective estrogen receptor degradation inducers based on the diphenylheptane skeleton” (Medchemcomm, 2017)

Tests used:
Assay type in all cases: cell-based
[1] = target: T1, Aryl hydrocarbon receptor (Homo sapiens, UniProt P35869); assay: Downregulation of AhR expression in human MCF7 cells at 10 uM after 6 hrs in presence of proteasome inhibitor MG132 by Western blot method relative to lamin B; conditions: mcf7, 6 h
T1 sequence (P35869 whole entry): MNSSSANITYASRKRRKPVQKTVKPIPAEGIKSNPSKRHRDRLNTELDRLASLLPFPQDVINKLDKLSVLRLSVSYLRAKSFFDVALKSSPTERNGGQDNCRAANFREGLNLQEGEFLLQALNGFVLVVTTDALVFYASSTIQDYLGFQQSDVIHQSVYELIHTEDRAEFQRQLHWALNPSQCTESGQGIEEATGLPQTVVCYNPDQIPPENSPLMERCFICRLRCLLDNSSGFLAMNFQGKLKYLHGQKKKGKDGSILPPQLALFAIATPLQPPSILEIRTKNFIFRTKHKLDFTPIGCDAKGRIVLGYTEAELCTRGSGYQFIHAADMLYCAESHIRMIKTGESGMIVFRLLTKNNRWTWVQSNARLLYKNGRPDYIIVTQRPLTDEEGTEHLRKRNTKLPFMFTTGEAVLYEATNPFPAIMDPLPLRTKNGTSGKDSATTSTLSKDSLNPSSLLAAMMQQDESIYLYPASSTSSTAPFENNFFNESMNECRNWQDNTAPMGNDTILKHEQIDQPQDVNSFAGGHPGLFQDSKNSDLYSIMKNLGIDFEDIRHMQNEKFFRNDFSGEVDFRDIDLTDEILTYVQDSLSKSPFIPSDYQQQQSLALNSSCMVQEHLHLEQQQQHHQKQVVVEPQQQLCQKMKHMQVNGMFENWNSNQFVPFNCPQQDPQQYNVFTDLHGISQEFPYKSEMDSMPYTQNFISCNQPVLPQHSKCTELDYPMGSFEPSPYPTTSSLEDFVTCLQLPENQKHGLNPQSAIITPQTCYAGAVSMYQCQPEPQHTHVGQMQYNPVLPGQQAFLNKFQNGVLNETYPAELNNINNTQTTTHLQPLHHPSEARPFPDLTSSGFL
In short: (§1)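 MCF-7 cells kept in DMEM with 10% FBS, kanamycin and 10 μg/mL insulin, then exposed to compounds for 6 h. Lysates made in SDS buffer (0.1 M Tris-HCl pH 8.0, 10% glycerol, 1% SDS), boiled, BCA-normalized and run on SDS-PAGE. Blots probed with anti-ERα, AR, AhR or VDR and β-actin or lamin B. Chemiluminescence quantified as target/loading-protein ratio; means ± S.E., n=3.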

[2] = target: T1, Aryl hydrocarbon receptor; assay: Downregulation of AhR expression in human MCF7 cells at 1 uM after 6 hrs by Western blot method relative to lamin B; conditions: mcf7, 6 h; in short: as §1
[3] = target: T1, Aryl hydrocarbon receptor; assay: Downregulation of AhR expression in human MCF7 cells at 3 uM after 6 hrs by Western blot method relative to lamin B; conditions: mcf7, 6 h; in short: as §1
[4] = target: T2, Vitamin D3 receptor (Homo sapiens) (UniProt P11473); assay: Downregulation of VDR expression in human MCF7 cells at 10 uM after 6 hrs by Western blot method relative to lamin B; in short: as §1
T2 sequence (whole entry): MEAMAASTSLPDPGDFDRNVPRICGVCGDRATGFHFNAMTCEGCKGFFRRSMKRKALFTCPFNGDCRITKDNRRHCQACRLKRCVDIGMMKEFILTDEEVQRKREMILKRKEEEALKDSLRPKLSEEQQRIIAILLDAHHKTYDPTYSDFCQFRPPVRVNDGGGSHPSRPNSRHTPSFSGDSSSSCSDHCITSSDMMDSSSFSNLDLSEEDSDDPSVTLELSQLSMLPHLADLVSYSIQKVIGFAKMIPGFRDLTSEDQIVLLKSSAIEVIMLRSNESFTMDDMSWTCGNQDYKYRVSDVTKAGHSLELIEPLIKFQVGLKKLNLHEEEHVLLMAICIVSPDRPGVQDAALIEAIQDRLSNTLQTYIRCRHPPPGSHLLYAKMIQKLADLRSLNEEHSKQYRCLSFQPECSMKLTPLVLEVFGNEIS

[5] = target: T3, Estrogen receptor (Homo sapiens) (UniProt P03372); assay: Downregulation of ERalpha expression in human MCF7 cells after 6 hrs by Western blot method; in short: as §1
T3 sequence (whole entry): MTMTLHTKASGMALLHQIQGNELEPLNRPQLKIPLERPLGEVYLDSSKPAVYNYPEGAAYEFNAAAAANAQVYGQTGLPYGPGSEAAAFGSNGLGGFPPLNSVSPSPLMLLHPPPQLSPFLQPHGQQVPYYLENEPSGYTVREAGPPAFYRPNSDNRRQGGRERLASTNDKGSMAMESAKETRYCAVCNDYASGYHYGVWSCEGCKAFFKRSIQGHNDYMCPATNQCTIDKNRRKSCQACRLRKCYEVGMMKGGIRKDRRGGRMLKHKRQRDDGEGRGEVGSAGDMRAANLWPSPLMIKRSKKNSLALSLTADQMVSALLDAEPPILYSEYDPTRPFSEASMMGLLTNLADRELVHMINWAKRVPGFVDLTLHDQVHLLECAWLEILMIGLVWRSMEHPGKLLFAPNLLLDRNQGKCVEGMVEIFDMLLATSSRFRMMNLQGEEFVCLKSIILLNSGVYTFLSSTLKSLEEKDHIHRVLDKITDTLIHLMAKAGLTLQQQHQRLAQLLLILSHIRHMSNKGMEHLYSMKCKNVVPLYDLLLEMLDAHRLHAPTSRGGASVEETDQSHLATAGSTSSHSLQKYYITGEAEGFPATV

[6] = target: T1, Aryl hydrocarbon receptor; assay: Downregulation of AhR expression in human MCF7 cells at 1 uM after 6 hrs in presence of proteasome inhibitor MG132 by Western blot method relative to lamin B; conditions: mcf7, 6 h; in short: as §1

CCCCCCCCCCNCCOc1ccc(C(CCC)(CCC)c2ccc(O)c(C)c2)cc1C
Activity [1]: 107%
Activity [2]: 87%
Activity [3]: 80%
Activity [4]: 80%
Activity [5]: Dose-dependent effect
Activity [6]: 105%
